Test [1] concerns DNA topoisomerase II (Bos taurus). Briefly: Inhibition of calf thymus Topoisomerase-2.
In test [2] the test system is DNA topoisomerase I (Bos taurus). Briefly: Inhibition of calf thymus Topoisomerase-I.
For test [3], the target named is Protein kinase C alpha type (Homo sapiens, UniProt P17252). Briefly: Inhibition of Protein kinase C alpha. In a few lines:
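Recombinant PKC-α, partially purified; protamine sulfate substrate without phosphatidylserine or diacylglycerol; γ-33P incorporation measured by spotting aliquots on P81 paper. Compounds serially diluted 10-fold in DMSO/water 50:50. Two independent experiments; IC50 in μM.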

The test system of the next test is B16. Briefly: Inhibition of murine B16 Melanoma cell proliferation. It counts as functional, cell-based, Mus musculus. In a few lines:
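Clonogenic assay: B16 melanoma cells (EMEM with 10% FCS, 37 °C, 5% CO2) seeded 200 per dish, attached 20 h, exposed to increasing drug concentrations 24 h, washed, regrown 12 days; methanol-fixed, crystal violet-stained, colonies >50 cells counted. IC50 is concentration giving 50% cloning efficiency versus untreated.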

The subject of a further test is Bacillus cereus. Briefly: Antimicrobial activity against Bacillus cereus. The format is functional. In a few lines: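 B. cereus ATCC 14579 in Mueller-Hinton broth pH 7.4, compounds diluted in DMSO across 12 tubes spanning 100 to 0.05 μg/mL; growth read after 24 h at 27 °C; MIC taken as lowest inhibitory concentration. Disk diffusion screen also run: 6 mm paper disks carrying 300 μg drug in DMSO, 24 h at 27 °C.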

Test [4] has as its system P388. Briefly: Inhibition of P388 Leukemia cell proliferation. The format is functional, cell-based. Conditions: Mus musculus. The method in brief:
(§1)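 P388 murine leukemia cells exposed to a range of drug concentrations for 96 h at 37 °C; viability scored by neutral red staining; IC50 is the concentration giving 50% growth inhibition.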

Test [5] concerns P388. Briefly: Inhibition of P388 murine leukemia cell proliferation. It counts as functional, cell-based. The settings on record: Mus musculus. The method in brief: as §1

Converted amounts (≈) assume the structure as drawn.

With `CC(=O)OCC1OC(n2c3ccccc3c3c4c(c5c6ccccc6[nH]c5c32)C(=O)N(C)C4=O)C(OC(C)=O)C(OC(C)=O)C1OC(C)=O` (stereo in doubt; 4) [listing 1 of 2 here], the MIC in test [1] and in test [2] was greater than 15 µM throughout.
The term IC50 denotes the midpoint of a concentration-inhibition curve. A low value points to inhibition by little substance. As to `CC(=O)OCC1OC(n2c3ccccc3c3c4c(c5c6ccccc6[nH]c5c32)C(=O)N(C)C4=O)C(OC(C)=O)C(OC(C)=O)C1OC(C)=O` (stereo in doubt; 6) [listing 1 of 2 here], the IC50 in test [3] is greater than 100 µM; in the test with B16 (b16), 75 µM.
Take `CN1C(=O)c2c(c3c4ccccc4n(C4OC(CO)C(O)C(O)C4O)c3c3[nH]c4ccccc4c23)C1=O` (stereo in doubt; 7) [listing 1 of 2 here]: the MIC in test [1] and in test [2] was greater than 20 µM in each case.
As to `CC(=O)OCC1OC(n2c3ccccc3c3c4c(c5c6ccccc6[nH]c5c32)C(=O)N(C)C4=O)C(OC(C)=O)C(OC(C)=O)C1OC(C)=O` (stereo in doubt; 3) [listing 1 of 2 here], the IC50 in test [3] was greater than 100 µM; in the test on B16 (b16), 2.5 µM.
For the molecule `CC1OC(n2c3ccccc3c3c4c(c5c6ccccc6[nH]c5c32)C(=O)N(C)C4=O)C(O)C(O)C1O` (stereo in doubt; 13) [listing 1 of 2 here], the 50% inhibitory concentration (IC50) in test [3] worked out at 82 µM; in the test with B16 (b16) it was 4.75 µM. The molecule also displayed an MIC in the test on Bacillus cereus of 103 µM (≈ 50 µg/mL).
As for `CC(=O)OCC1OC(n2c3ccccc3c3c4c(c5c6ccccc6[nH]c5c32)C(=O)N(C)C4=O)C(OC(C)=O)C(OC(C)=O)C1OC(C)=O` (stereo in doubt; 6) [listing 2 of 2 here], the MIC in test [1] and in test [2] was greater than 15 µM throughout.
With `CN1C(=O)c2c(c3c4ccccc4n(C4OC(CO)C(O)C(O)C4O)c3c3[nH]c4ccccc4c23)C1=O` (stereo in doubt; 8) [listing 1 of 2 here], the 50% inhibitory concentration (IC50) in test [3] is greater than 100 µM; in the test with B16 (b16) it was 3.3 µM. The molecule further came in with an MIC against Bacillus cereus of 12.4 µM (≈ 6.22 µg/mL).
With `CC1OC(n2c3ccccc3c3c4c(c5c6ccccc6[nH]c5c32)C(=O)N(C)C4=O)C(O)C(O)C1O` (stereo in doubt; 13) [listing 2 of 2 here], the MIC in test [1] and in test [2] was greater than 20 µM each time.
For `CC(=O)OCC1OC(n2c3ccccc3c3c4c(c5c6ccccc6[nH]c5c32)C(=O)N(C)C4=O)C(OC(C)=O)C(OC(C)=O)C1OC(C)=O` (stereo in doubt; 4) [listing 2 of 2 here], the IC50 was 78 µM in the test with B16 (b16) and greater than 15 µM with P388 [4]. In addition, in the test with Bacillus cereus (Bacillus cereus, read-out: MIC), the MIC was greater than 74 µM.
Consider `CN1C(=O)c2c(c3c4ccccc4n(C4OC(CO)C(O)C(O)C4O)c3c3[nH]c4ccccc4c23)C1=O` (stereo in doubt; 9) [listing 1 of 2 here], for which the IC50 in test [3] is 62 µM.
`CC1OC(n2c3ccccc3c3c4c(c5c6ccccc6[nH]c5c32)C(=O)N(C)C4=O)C(O)C(O)C1O` (stereo in doubt; 14) [listing 1 of 2 here]: the half-inhibitory concentration (IC50) was greater than 100 µM in test [3]; 3.75 µM in the test on B16 (Mus musculus, B16); 6.2 µM with P388 [4]. The MIC in the test on Bacillus cereus worked out at 3.1 µM (≈ 1.51 µg/mL).
Consider `CC1OC(n2c3ccccc3c3c4c(c5c6ccccc6[nH]c5c32)C(=O)N(C)C4=O)C(O)C(O)C1O` (stereo in doubt; 14) [listing 2 of 2 here], for which the values for the MIC in test [1] and in test [2] were greater than 20 µM and 2 µM (≈ 0.971 µg/mL), respectively.
As for `CO[C@H]1[C@H](O)[C@@H](O)[C@H](n2c3ccccc3c3c4c(c5c6ccccc6[nH]c5c32)C(=O)N(C)C4=O)O[C@@H]1CO`, the IC50 in test [3] was greater than 100 µM; in the test on B16 (Mus musculus, B16), 1.06 µM; in the test with P388 [4] it was 0.7 µM. Moreover, the MIC was found to be 1.55 µM (≈ 0.799 µg/mL) in the test with Bacillus cereus (Bacillus cereus, read-out: MIC) and 0.6 µM (≈ 0.309 µg/mL) in test [2].
Take `CO[C@H]1[C@H](O)[C@@H](O)[C@H](n2c3ccccc3c3c4c(c5c6ccccc6[nH]c5c32)C(=O)NC4=O)O[C@@H]1CO`: the MIC was greater than 19 µM in test [1]; greater than 97 µM with Bacillus cereus (Bacillus cereus, read-out: MIC); 1.95 µM (≈ 0.978 µg/mL) in test [2]. In addition, the results for the IC50 (in test [3]; in the test on P388 [4]) were greater than 100 µM and 6.8 µM, respectively.
For `CC(=O)OCC1OC(n2c3ccccc3c3c4c(c5c6ccccc6[nH]c5c32)C(=O)N(C)C4=O)C(OC(C)=O)C(OC(C)=O)C1OC(C)=O` (stereo in doubt; 5), the MIC in test [1] and in test [2] was greater than 15 µM each time.
`CN1C(=O)c2c(c3c4ccccc4n(C4OC(CO)C(O)C(O)C4O)c3c3[nH]c4ccccc4c23)C1=O` (stereo in doubt; 9) [listing 2 of 2 here]: the MIC in test [1] was greater than 20 µM; in test [2], 6 µM (≈ 3.01 µg/mL).
`CO[C@H]1[C@H](O)[C@@H](O)[C@H](n2c3c(Cl)cccc3c3c4c(c5c6cccc(Cl)c6[nH]c5c32)C(=O)N(C)C4=O)O[C@@H]1CO`: the concentration for half-maximal inhibition (IC50) in test [3] is greater than 100 µM; with B16 (Mus musculus, B16) it was 0.61 µM; in the test with P388 [4] it was 0.6 µM. Further, the MIC in the test on Bacillus cereus (Bacillus cereus, read-out: MIC) is greater than 85 µM.
With `CN1C(=O)c2c(c3c4ccccc4n(C4OC(CO)C(O)C(O)C4O)c3c3[nH]c4ccccc4c23)C1=O` (stereo in doubt; 10) [listing 1 of 2 here], the concentration for half-maximal inhibition (IC50) in test [3] was 99 µM; in the test on B16 (b16), 5.4 µM.
Consider `CN1C(=O)c2c(c3c4ccccc4n(C4OC(CO)C(O)C(O)C4O)c3c3[nH]c4ccccc4c23)C1=O` (stereo in doubt; 10) [listing 2 of 2 here], for which the figures for the MIC in test [1] and in test [2] were greater than 20 µM and 0.6 µM (≈ 0.301 µg/mL), respectively.
As for `CN1C(=O)c2c(c3c4ccccc4n(C4OC(CO)C(O)C(O)C4O)c3c3[nH]c4ccccc4c23)C1=O` (stereo in doubt; 7) [listing 2 of 2 here], the values for the IC50 (in test [3]; with B16 (b16); with P388 [4]) were 59 µM, 0.52 µM and 6 µM, respectively. The MIC in the test with Bacillus cereus (Bacillus cereus, read-out: MIC) was 6.2 µM (≈ 3.11 µg/mL).
In the case of `CC(=O)OCC1OC(n2c3ccccc3c3c4c(c5c6ccccc6[nH]c5c32)C(=O)N(C)C4=O)C(OC(C)=O)C(OC(C)=O)C1OC(C)=O` (stereo in doubt; 3) [listing 2 of 2 here], the MIC in test [1] and in test [2] was greater than 15 µM each time.
Take `CO[C@H]1[C@H](O)[C@@H](O)[C@H](n2c3c(Cl)cccc3c3c4c(c5c6cccc(Cl)c6[nH]c5c32)C(=O)NC4=O)O[C@@H]1CO` [REBECCAMYCIN]: the values for the IC50 (in test [3]; in the test with P388 [5]) were greater than 100 µM and 0.5 µM, respectively. Moreover, in the test on Bacillus cereus (Bacillus cereus, read-out: MIC), the MIC was determined as 10.9 µM (≈ 6.22 µg/mL).
For `CN1C(=O)c2c(c3c4ccccc4n(C4OC(CO)C(O)C(O)C4O)c3c3[nH]c4ccccc4c23)C1=O` (stereo in doubt; 8) [listing 2 of 2 here], the MIC in test [1] was greater than 20 µM; in test [2], 2 µM (≈ 1 µg/mL).

The values above are taken from ChEMBL document CHEMBL1130191 (J Med Chem, 1997).
